Read-outs that look alike come from different tables or passages of the source. Peptide text beside a SMILES is read from it. * marks the point of attachment. Cbz = O=C(OCc1ccccc1)*
Legend:
αMβ2 on PMN = assay: Soluble Alexa 488-labeled ligand binding to PMN, FACS; parameters: species or system human; conditions: clustering inhibitor, 1 h, 37 °C, mean ± SEM, n = 3
Method in brief: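 Human PMNs were incubated for 1 h at 37°C in HBSS/Ca²⁺/Mg²⁺ with soluble Alexa 488-labelled Plg or Fg, with or without clustering inhibitors. After two buffer washes, bound ligand was read by FACS; mean ± SEM, n = 3.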

αMβ2 = αMβ2 clustering on PMNs, fluorescence microscopy; assay type: cell-based, human; conditions: Plg 1 μM + inhibitor, 4 h, 37 °C; MβCD 5 mM, peptide 18 0.5 μM, H7 300 μM, BDM 20 mM, cytochalasin D 10 μM, calpain inhibitor III 10 μM
Method in brief: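 Human PMNs were exposed to ligands (proteins 1 μM, peptides 100 μM) for 4 h at 37°C, or to 1 μM Plg together with clustering inhibitors at the final concentrations used in apoptosis assays. Cells were fixed in 4% paraformaldehyde and stained with anti-αM mAb OKMI plus Alexa 488 goat anti-mouse IgG. They were cytospun, mounted and imaged by fluorescence microscopy (×40/0.7 NA); PMNs came from four donors.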

human PMNs = conditions: for PMN early/late apoptosis (% annexin V+ cells), inhibitor + Fg: clustering inhibitor + Fg 1 μM; for PMN early/late apoptosis (% annexin V+ cells), inhibitor + Fg / PMN early/late apoptosis (% annexin V+ cells), inhibitor + P1 / PMN early/late apoptosis (% annexin V+ cells), inhibitor + P2-C / PMN early/late apoptosis (% annexin V+ cells), inhibitor + Plg: mean ± SEM, n = 5; for PMN early/late apoptosis (% annexin V+ cells), inhibitor + P1: clustering inhibitor + P1 100 μM; for PMN early/late apoptosis (% annexin V+ cells), inhibitor + P2-C: clustering inhibitor + P2-C 100 μM; for PMN early/late apoptosis (% annexin V+ cells), inhibitor + Plg: clustering inhibitor + Plg 1 μM
[1] = target: recombinant purified integrin αMβ2 (Homo sapiens, UniProt P05107+P11215); assay: Solid-phase binding to purified αMβ2; conditions: data not shown; test format not stated
Sequence of recombinant purified integrin αMβ2 (P05107 23-769, other chains not shown): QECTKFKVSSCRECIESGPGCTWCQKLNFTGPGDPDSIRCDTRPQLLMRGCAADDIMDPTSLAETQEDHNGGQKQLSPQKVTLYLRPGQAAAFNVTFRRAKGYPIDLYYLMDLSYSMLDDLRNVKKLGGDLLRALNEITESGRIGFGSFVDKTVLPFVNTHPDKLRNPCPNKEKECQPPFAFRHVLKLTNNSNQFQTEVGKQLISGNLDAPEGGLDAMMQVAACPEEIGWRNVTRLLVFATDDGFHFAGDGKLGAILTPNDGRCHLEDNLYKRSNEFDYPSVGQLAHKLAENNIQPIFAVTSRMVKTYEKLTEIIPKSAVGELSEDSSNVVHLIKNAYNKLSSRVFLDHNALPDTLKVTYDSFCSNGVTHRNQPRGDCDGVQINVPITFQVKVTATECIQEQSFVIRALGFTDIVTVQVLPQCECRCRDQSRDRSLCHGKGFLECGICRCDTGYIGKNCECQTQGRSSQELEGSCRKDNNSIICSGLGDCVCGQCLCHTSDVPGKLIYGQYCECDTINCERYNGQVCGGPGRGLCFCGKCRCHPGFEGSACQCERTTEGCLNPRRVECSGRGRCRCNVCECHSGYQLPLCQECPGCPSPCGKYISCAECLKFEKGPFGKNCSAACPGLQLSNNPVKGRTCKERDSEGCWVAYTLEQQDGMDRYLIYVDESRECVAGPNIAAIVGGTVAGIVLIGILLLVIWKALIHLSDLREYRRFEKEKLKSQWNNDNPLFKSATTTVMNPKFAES
Method in brief: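 Purified recombinant αMβ2, αM or β2 (from HEK293 lines) was coated overnight at 4°C in TBS with 10 mM n-octyl-β-D-glucopyranoside and postcoated with 0.5% PVP for 1 h at 37°C. Biotinylated Plg or Ang(1–4) (0–10 μM) was bound for 2 h at 37°C in the same buffer plus 1 mM CaCl₂/MgCl₂. Binding was detected with alkaline phosphatase–avidin and pNPP at A405. Kd came from a one-site binding fit.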

Molecule | ligand binding, inhibitor, no ligand (background) (αMβ2 on PMN) | effect on Plg-dependent αMβ2 clustering (αMβ2) | PMN early/late apoptosis (% annexin V+ cells), inhibitor + Fg (human PMNs; 16 h, 37 °C) | PMN early/late apoptosis (% annexin V+ cells), inhibitor + P1 (human PMNs; 16 h, 37 °C) | PMN early/late apoptosis (% annexin V+ cells), inhibitor + P2-C (human PMNs; 16 h, 37 °C) | PMN early/late apoptosis (% annexin V+ cells), inhibitor + Plg (human PMNs; 16 h, 37 °C) | effect on Plg-dependent PMN survival (in words) (human PMNs; PMN with Plg, 16 h, 37 °C) | effect on Plg-dependent PMN survival (in words) (human PMNs) | recognition by αMβ2 [1]
CC(=O)C(C)=NO [BDM, 2,3-butanedione 2-monoxime] | 2.90 ± 0.5 MFI | blocked or significantly reduced | 98.7 ± 24% | 85.4 ± 20% | 97.8 ± 22% | 99.2 ± 24% | – | – | –
CC(C)[C@H](NC(=O)OCc1ccccc1)C(=O)N[C@H](C=O)Cc1ccccc1 [Calpain inhibitor III] (Cbz-Val-Phe-aldehyde) | 3.4 ± 0.4 MFI | blocked or significantly reduced | 88.9 ± 23% | 94.5 ± 22% | 74.7 ± 19% | 97.1 ± 22% | – | – | –
C=C1[C@@H](C)[C@H]2[C@H](Cc3ccccc3)NC(=O)[C@]23[C@H](OC(C)=O)/C=C/[C@@](C)(O)C(=O)[C@@H](C)C/C=C/[C@H]3[C@@H]1O [Cytochalasin D, cytochalasin D] | 2.3 ± 0.3 MFI | blocked or significantly reduced | 55.5 ± 18% | 66.07 ± 15% | 77.4 ± 16% | 66.6 ± 15% | – | – | –
CC1CNCCN1S(=O)(=O)c1cccc2cnccc12.Cl.Cl (stereo not drawn) [H7, 1-(5-isoquinolinylsulfonyl)-2-methylpiperazine dihydrochloride] | 3.2 ± 0.6 MFI | blocked or significantly reduced | 62.3 ± 16% | 60.1 ± 14% | 78.6 ± 17% | 79.2 ± 18% | – | – | –
COc1cccc(-c2cc(=O)c3ccccc3o2)c1N [PD 98059] | – | – | – | – | – | – | reduced Plg-dependent PMN survival, but to a lesser extent than the Akt inhibitor | – | –
NCCCCCC(=O)O [ε-aminocaproic acid] | – | – | – | – | – | – | – | reduced | –
Ang([1]–[3]): angiostatin fragment which lacks kringle 4; Calbiochem | – | – | – | – | – | – | – | – | is recognized by this integrin
